Source: ChEMBL document CHEMBL4041482, “Synthesis, evaluation, and CoMFA study of fluoroquinophenoxazine derivatives as bacterial topoisomerase IA inhibitors” (Eur J Med Chem, 2017)
In brackets after ≈: the same amount, converted by molar mass.

Key:
[1] = Inhibition of recombinant Escherichia coli topoisomerase 1a expressed in Escherichia coli assessed as reduction in enzyme-mediated relaxation of supercoiled pBAD/Thio DNA preincubated with enzyme followed by substrate addition measured after 30 mins by ethidium bromide staining based agarose gel electrophoresis method
[2] = Solubility in DMSO-d6 solvent by 1H NMR method; format: physicochemical
[3] = system: Escherichia coli; test: Antibacterial activity against Escherichia coli BAS3023 harboring imp mutant by microdilution method; format: functional
How it was run: (§1)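 MICs determined by standard broth microdilution in cation-adjusted Mueller-Hinton Broth; E. coli BAS3023 carries an imp mutation conferring membrane permeability to small molecules, MG1655 K12 is wild type.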

[4] = Stability of the compound in DMSO-d6 solvent after several weeks by HPLC method; format: physicochemical
[5] = Inhibition of recombinant Escherichia coli DNA gyrase expressed in Escherichia coli assessed as reduction in enzyme-mediated supercoiling of relaxed circular DNA preincubated with enzyme followed by substrate addition measured after 30 mins by agarose gel electrophoresis method
[6] = Inhibition of recombinant Escherichia coli topoisomerase 1a expressed in Escherichia coli assessed as reduction in enzyme-mediated relaxation of supercoiled pBAD/Thio DNA preincubated with enzyme followed by substrate addition measured after 30 mins by high-throughput screening assay
[7] = Inhibition of human topoisomerase type 1B assessed as reduction in enzyme-mediated relaxation of supercoiled pBAD/Thio DNA after 30 mins by agarose gel electrophoresis method
How it was run: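 Human topoisomerase I, 0.5 U, in manufacturer's reaction buffer; enzyme mixed with compound before 200 ng supercoiled pBAD/Thio plasmid added, 20 μL final. 37 °C for 30 minutes; stopped with SDS/bromophenol blue/glycerol buffer; agarose gel electrophoresis read-out.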

[8] = biological target: DNA topoisomerase 2-alpha (Homo sapiens, UniProt P11388); test: Inhibition of human topoisomerase-2alpha assessed as reduction in enzyme-mediated decatenation using kinetoplast DNA as substrate after 15 mins by ethidium bromide staining based agarose gel electrophoresis method
DNA topoisomerase 2-alpha, sequence (P11388 whole entry): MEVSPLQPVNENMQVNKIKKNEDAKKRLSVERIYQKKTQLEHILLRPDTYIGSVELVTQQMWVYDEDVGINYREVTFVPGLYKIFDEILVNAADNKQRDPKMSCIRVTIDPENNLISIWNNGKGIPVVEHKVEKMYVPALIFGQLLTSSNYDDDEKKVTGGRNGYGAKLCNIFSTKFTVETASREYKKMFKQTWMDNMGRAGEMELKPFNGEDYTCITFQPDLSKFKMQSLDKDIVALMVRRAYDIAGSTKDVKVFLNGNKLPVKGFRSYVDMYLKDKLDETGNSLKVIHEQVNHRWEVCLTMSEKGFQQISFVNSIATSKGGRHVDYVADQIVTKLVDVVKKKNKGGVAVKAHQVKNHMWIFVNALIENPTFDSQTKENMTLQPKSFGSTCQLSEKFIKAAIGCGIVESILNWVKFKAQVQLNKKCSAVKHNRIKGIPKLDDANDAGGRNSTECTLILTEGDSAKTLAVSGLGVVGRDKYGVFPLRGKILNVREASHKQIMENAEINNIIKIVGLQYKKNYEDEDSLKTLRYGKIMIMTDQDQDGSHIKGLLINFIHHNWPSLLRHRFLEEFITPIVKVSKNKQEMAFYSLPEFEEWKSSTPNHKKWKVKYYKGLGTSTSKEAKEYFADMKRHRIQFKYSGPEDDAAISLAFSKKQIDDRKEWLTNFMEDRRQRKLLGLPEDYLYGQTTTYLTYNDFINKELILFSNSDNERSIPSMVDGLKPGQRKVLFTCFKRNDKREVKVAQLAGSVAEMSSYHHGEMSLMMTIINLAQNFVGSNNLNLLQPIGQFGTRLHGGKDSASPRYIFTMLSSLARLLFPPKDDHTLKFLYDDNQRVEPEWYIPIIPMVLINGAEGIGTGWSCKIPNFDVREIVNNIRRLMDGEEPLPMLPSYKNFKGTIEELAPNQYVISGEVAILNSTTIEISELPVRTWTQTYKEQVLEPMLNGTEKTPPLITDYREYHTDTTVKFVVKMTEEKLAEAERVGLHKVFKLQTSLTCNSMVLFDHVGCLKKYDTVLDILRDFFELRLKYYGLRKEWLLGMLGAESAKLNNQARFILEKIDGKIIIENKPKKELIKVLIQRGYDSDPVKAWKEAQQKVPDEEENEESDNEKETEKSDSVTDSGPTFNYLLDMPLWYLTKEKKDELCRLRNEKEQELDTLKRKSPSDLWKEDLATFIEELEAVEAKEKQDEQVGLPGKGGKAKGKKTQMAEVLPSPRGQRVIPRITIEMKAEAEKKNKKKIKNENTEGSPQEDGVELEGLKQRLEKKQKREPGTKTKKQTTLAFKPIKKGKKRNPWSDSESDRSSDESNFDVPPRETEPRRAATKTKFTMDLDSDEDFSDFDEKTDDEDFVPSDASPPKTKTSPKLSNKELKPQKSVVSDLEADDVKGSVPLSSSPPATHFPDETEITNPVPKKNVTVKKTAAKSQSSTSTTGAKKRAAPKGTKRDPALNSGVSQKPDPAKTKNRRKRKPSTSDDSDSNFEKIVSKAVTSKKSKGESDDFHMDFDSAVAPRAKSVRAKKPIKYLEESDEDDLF

[9] = Stability of the compound in DMSO-d6 solvent after several weeks by 1H NMR method; format: physicochemical
[10] = system: Escherichia coli; test: Antibacterial activity against Escherichia coli K12 MG1655 by microdilution method; format: functional; settings: K-12 substr. MG1655; how it was run: as §1
[11] = system: Bacillus spizizenii; test: Antibacterial activity against Bacillus subtilis ATCC 6633 by microdilution method; format: functional
How it was run: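 Broth microdilution per standard protocol in cation-adjusted Mueller-Hinton broth; MIC taken as lowest inhibiting concentration.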

[12] = system: Vero; test: Cytotoxicity against African green monkey Vero cells assessed as reduction in cell viability after 72 hrs by MTS assay; format: cell-based; settings: Chlorocebus sabaeus
[13] = system: Mycobacterium tuberculosis; test: Antimycobacterial activity against Mycobacterium tuberculosis H37Rv after 7 days by microplate alamar blue assay; format: functional; settings: 168 h

Compound | IC50 [1] | pIC50 [1] | solubility [2] | MIC [3] | Stability [4] | IC50 [5] | IC50 [6] | IC50 [7] | IC50 [8] | Stability [9] | MIC [10] | MIC [11] | IC50 [12] | MIC [13]
Nc1ccc2c(c1)Oc1c(F)c(F)cc3c(=O)c(C(=O)O)cn-2c13 | 1.95 µM | 5.71 | Insoluble | 0.78 to 1.56 µM (≈ 0.258 to 0.515 µg/mL) | Stable | > 125 µM | 0.8 to 2 µM | 31.3 µM | > 500 µM | Stable | > 200 µM | – | – | –
CN1CCN(c2c(F)cc3c(=O)c(C(=O)O)cn4c3c2Oc2cc(N)ccc2-4)CC1 | 0.48 µM | 6.32 | – | – | – | 15.6 to 31.2 µM | – | 15.6 µM | 3.9 to 7.8 µM | – | – | – | – | –
N#Cc1ccc2c(c1)Oc1c(F)c(F)cc3c(=O)c(C(=O)O)cn-2c13 | 31.2 µM | 4.51 | – | 200 µM (≈ 68 µg/mL) | – | – | – | – | – | – | > 200 µM | > 200 µM | – | –
CC(=O)Nc1ccc2c(c1)Oc1c(F)c(F)cc3c(=O)c(C(=O)O)cn-2c13 | 7.8 µM | 5.11 | – | > 200 µM | – | – | – | – | – | – | > 200 µM | > 200 µM | – | –
Nc1ccc2c(c1)Oc1c(N3CC[C@H](N)C3)c(F)cc3c(=O)c(C(=O)O)cn-2c13 | 0.48 to 0.97 µM | 6.14 | – | 1.56 µM (≈ 0.618 µg/mL) | – | – | – | – | – | – | > 200 µM | 6.25 µM (≈ 2.48 µg/mL) | > 63.1 µM | –
O=C(O)c1cn2c3c(c(F)c(F)cc3c1=O)Oc1cc(C(F)(F)F)ccc1-2 | 125 to 250 µM | 3.61 | – | > 200 µM | – | – | – | – | – | – | > 200 µM | 25 µM (≈ 9.58 µg/mL) | – | –
Nc1ccc2c(c1)Oc1c(N3CCNCC3)c(F)cc3c(=O)c(C(=O)O)cn-2c13 | 0.24 µM | 6.62 | – | 0.39 µM (≈ 0.155 µg/mL) | – | 7.8 to 15.6 µM | – | 7.8 µM | 1.95 to 3.9 µM | – | > 200 µM | – | > 126 µM | –
Nc1ccc2c(c1)Oc1c(N3CCC(N4CCCCC4)CC3)c(F)cc3c(=O)c(C(=O)O)cn-2c13 | 0.48 µM | – | – | 0.39 to 0.78 µM (≈ 0.187 to 0.373 µg/mL) | – | 15.6 µM | – | 3.9 µM | – | – | > 200 µM | 1.56 µM (≈ 0.746 µg/mL) | 24.4 µM | 2.5 µM (≈ 1.2 µg/mL)
CN1CCN(c2c(F)cc3c(=O)c(C(=O)O)cn4c3c2Oc2cc([N+](=O)[O-])ccc2-4)CC1 | 1.95 µM | 5.71 | – | 1.56 µM (≈ 0.687 µg/mL) | – | 62.5 to 125 µM | – | 31.2 µM | – | – | 100 µM (≈ 44 µg/mL) | 0.78 µM (≈ 0.344 µg/mL) | 95 µM | 19 µM (≈ 8.37 µg/mL)
Nc1ccc2c(c1)Oc1c(NC3CCCC3)c(F)cc3c(=O)c(C(=O)O)cn-2c13 | 3.9 µM | 5.41 | – | 25 µM (≈ 9.88 µg/mL) | – | – | – | – | – | – | > 200 µM | 12.5 µM (≈ 4.94 µg/mL) | – | –
CCOC(=O)c1cn2c3c(c(F)c(F)cc3c1=O)Oc1cc([N+](=O)[O-])ccc1-2 | 15.6 µM | 4.81 | – | 50 µM (≈ 19.4 µg/mL) | – | – | – | – | – | – | > 200 µM | 25 µM (≈ 9.71 µg/mL) | – | –
Nc1ccc2c(c1)Oc1c(NCCc3ccccc3)c(F)cc3c(=O)c(C(=O)O)cn-2c13 | 3.9 µM | 5.41 | – | 50 µM (≈ 21.6 µg/mL) | – | – | – | – | – | – | > 200 µM | 25 to 50 µM (≈ 10.8 to 21.6 µg/mL) | – | –
Nc1ccc2c(c1)Oc1c(NCCN3CCOCC3)c(F)cc3c(=O)c(C(=O)O)cn-2c13 | – | – | – | 0.78 µM (≈ 0.344 µg/mL) | – | 15.6 to 31.2 µM | – | 7.8 to 15.6 µM | – | – | > 200 µM | 1.56 µM (≈ 0.687 µg/mL) | 43 µM | 21.6 µM (≈ 9.51 µg/mL)
O=C(O)c1cn2c3c(c(N4CCNCC4)c(F)cc3c1=O)Oc1cc([N+](=O)[O-])ccc1-2 | 3.9 µM | 5.41 | – | > 200 µM | – | – | – | – | – | – | > 200 µM | > 200 µM | – | –
Nc1ccc2c(c1)Oc1c(NC3CCCCC3)c(F)cc3c(=O)c(C(=O)O)cn-2c13 | 3.9 µM | 5.41 | – | 25 µM (≈ 10.2 µg/mL) | – | – | – | – | – | – | > 200 µM | 12.5 µM (≈ 5.12 µg/mL) | – | –
N[C@H]1CCN(c2c(F)cc3c(=O)c(C(=O)O)cn4c3c2Oc2cc([N+](=O)[O-])ccc2-4)C1 | 0.48 µM | 6.32 | – | 1.56 µM (≈ 0.665 µg/mL) | – | 3.9 µM | – | 7.8 µM | 1.95 to 3.9 µM | – | > 200 µM | 0.78 µM (≈ 0.333 µg/mL) | > 50 µM | > 50 µM
CC1CCN(c2c(F)cc3c(=O)c(C(=O)O)cn4c3c2Oc2cc(N)ccc2-4)CC1 | 3.9 µM | 5.41 | – | 3.12 µM (≈ 1.28 µg/mL) | – | – | – | – | – | – | > 200 µM | 0.78 µM (≈ 0.319 µg/mL) | – | –
CCOC(=O)c1cn2c3c(c(N4CCN(C)CC4)c(F)cc3c1=O)Oc1cc([N+](=O)[O-])ccc1-2 | 1.95 µM | 5.71 | – | 25 µM (≈ 11.7 µg/mL) | – | – | – | – | – | – | > 200 µM | 50 µM (≈ 23.4 µg/mL) | – | –
CC(=O)c1ccc2c(c1)Oc1c(F)c(F)cc3c(=O)c(C(=O)O)cn-2c13 | 15.6 µM | 4.81 | – | > 200 µM | – | – | – | – | – | – | > 200 µM | > 200 µM | – | –
O=C(O)c1cn2c3c(c(F)c(F)cc3c1=O)Oc1cc([N+](=O)[O-])c(Cl)cc1-2 | 31.2 µM | 4.51 | – | 0.39 µM (≈ 0.154 µg/mL) | – | 62.5 µM | – | 31.2 µM | – | – | 50 µM (≈ 19.7 µg/mL) | 3.12 µM (≈ 1.23 µg/mL) | > 127 µM | 29 µM (≈ 11.4 µg/mL)
CCOC(=O)c1cn2c3c(c(F)c(F)cc3c1=O)Oc1cc(C(F)(F)F)ccc1-2 | 125 to 250 µM | 3.6 | – | > 200 µM | – | – | – | – | – | – | > 200 µM | > 200 µM | – | –
CC(C)(C)OC(=O)N[C@H]1CCN(c2c(F)cc3c(=O)c(C(=O)O)cn4c3c2Oc2cc(N)ccc2-4)C1 | 3.9 µM | 5.41 | – | – | – | – | – | – | – | – | > 200 µM | 12.5 µM (≈ 6.21 µg/mL) | – | –
CCCCCCNc1c(F)cc2c(=O)c(C(=O)O)cn3c2c1Oc1cc(N)ccc1-3 | 15.6 µM | 4.81 | – | > 200 µM | – | – | – | – | – | – | > 200 µM | > 200 µM | – | –
CCOC(=O)c1cn2c3c(c(F)c(F)cc3c1=O)Oc1cc(C#N)ccc1-2 | 31.2 µM | 4.51 | – | > 200 µM | – | – | – | – | – | – | > 200 µM | 200 µM (≈ 73.7 µg/mL) | – | –
Nc1ccc2c(c1)Oc1c(N3CCOCC3)c(F)cc3c(=O)c(C(=O)O)cn-2c13 | 0.97 µM | 6.01 | – | 0.19 to 0.39 µM (≈ 0.0755 to 0.155 µg/mL) | – | 7.8 µM | – | – | – | – | > 200 µM | 0.19 µM (≈ 0.0755 µg/mL) | 24.7 µM | 3.5 µM (≈ 1.39 µg/mL)
O=C(O)c1cn2c3c(c(F)c(F)cc3c1=O)Oc1cc([N+](=O)[O-])ccc1-2 | 15.6 µM | 4.81 | – | 0.78 µM (≈ 0.281 µg/mL) | – | – | – | – | – | – | 200 µM (≈ 72 µg/mL) | 12.5 µM (≈ 4.5 µg/mL) | – | –
Nc1ccc2c(c1)Oc1c(N3CC[C@@H](N)C3)c(F)cc3c(=O)c(C(=O)O)cn-2c13 | 0.48 to 0.97 µM | 6.14 | – | 6.25 µM (≈ 2.48 µg/mL) | – | – | – | – | – | – | – | 12.5 µM (≈ 4.95 µg/mL) | > 63.1 µM | > 63.1 µM
